The target of one experiment is T1, Vav3 CaWT in LNCaP cells (Homo sapiens, UniProt Q9UKW4).
T1 sequence (Q9UKW4 177-847 limits assumed): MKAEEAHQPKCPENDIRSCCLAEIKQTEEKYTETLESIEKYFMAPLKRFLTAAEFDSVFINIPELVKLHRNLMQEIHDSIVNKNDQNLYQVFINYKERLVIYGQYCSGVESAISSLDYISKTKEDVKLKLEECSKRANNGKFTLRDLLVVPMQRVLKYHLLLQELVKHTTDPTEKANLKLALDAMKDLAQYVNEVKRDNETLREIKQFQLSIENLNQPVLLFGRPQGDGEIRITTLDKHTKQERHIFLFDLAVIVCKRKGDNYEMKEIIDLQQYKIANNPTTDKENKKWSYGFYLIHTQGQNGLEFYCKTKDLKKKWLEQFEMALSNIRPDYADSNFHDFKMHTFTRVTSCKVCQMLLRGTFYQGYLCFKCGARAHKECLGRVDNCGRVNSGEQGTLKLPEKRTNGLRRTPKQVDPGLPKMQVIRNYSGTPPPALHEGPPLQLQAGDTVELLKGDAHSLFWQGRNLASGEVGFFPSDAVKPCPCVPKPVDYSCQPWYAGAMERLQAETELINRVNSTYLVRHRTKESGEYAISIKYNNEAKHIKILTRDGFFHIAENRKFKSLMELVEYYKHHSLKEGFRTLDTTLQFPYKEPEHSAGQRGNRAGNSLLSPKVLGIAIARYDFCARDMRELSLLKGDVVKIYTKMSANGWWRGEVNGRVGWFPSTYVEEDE
Nature of the experiment: Membrane translocation of GFP-tagged protein, confocal microscopy. In kind it is cell-based. As to conditions: 10 μM PMA. The gist of the method: (§1)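 LNCaP cells (passage 3–20) grown in RPMI 1640 with 10% FBS and 2 mM L-glutamine at 37°C, transfected with GFP constructs at 75% confluency; PMA added 24 h later. Confocal imaging with 488 nm excitation and 535–553 nm emission. Membrane/cytoplasm mean-intensity ratio from 3 membrane and 3 cytoplasm regions (~5 μm²) at 0, 5, 10, 30, 45 min (120 min where indicated). Mean ± SEM, ≥3 cells in each of ≥3 independent experiments; Student's t-test.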

Experiment [1] concerns the target T2, full length Vav3 wild-type in LNCaP cells (Homo sapiens, UniProt Q9UKW4).
T2 sequence (Q9UKW4 1-847): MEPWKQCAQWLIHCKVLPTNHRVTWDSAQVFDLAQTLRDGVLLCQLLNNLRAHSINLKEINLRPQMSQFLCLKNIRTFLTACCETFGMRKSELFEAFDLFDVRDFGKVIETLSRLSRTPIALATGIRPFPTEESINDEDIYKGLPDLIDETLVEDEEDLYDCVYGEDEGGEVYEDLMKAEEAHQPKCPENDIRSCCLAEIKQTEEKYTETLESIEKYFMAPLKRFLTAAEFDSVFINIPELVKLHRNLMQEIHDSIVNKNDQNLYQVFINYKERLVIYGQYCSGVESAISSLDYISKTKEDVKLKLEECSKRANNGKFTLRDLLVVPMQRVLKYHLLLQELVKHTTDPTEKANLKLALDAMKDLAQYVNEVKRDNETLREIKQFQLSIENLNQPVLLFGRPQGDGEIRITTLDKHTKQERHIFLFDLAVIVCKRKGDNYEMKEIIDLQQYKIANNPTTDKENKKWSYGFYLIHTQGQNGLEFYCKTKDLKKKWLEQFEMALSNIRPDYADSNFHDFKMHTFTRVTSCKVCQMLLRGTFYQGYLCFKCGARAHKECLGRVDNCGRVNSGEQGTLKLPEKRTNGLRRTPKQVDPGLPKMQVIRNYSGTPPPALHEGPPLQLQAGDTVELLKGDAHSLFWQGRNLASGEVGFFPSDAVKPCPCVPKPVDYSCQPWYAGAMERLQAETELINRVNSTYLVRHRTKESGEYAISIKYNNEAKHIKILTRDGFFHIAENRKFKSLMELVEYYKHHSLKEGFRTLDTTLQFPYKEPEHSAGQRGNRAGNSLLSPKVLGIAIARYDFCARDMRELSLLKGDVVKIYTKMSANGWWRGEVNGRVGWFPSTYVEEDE
The description is as above. Conditions: 10 μM PMA. In kind it is cell-based. Put shortly: as §1

The target of a further experiment is T3, Vav3 5X in LNCaP cells (Homo sapiens, UniProt Q9UKW4, R523S/T522M/T537L/V524P/Y539K).
T3 sequence (Q9UKW4 1-847 T522M/R523S/V524P/T537L/Y539K): T2 sequence (Q9UKW4 1-847) with T522M, R523S, V524P, T537L, Y539K
The description is as above. Type of experiment: cell-based. Conditions: 10 μM PMA. Put shortly: as §1

A further experiment has as its target T4, Vav3 C1 2X (T24L/Y26K) (Homo sapiens, UniProt Q9UKW4, T537L/Y539K).
T4 sequence (Q9UKW4 513-562 T537L/Y539K): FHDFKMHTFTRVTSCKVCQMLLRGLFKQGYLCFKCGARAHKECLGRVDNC
Nature of the experiment: [3H]PDBu binding, polyethylene glycol precipitation assay. Put shortly:
(§2)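 GST-fused C1 domain, cloned into pGEX-5x-1 and expressed in BL21 cells. Cultures grown in LB at 37°C to OD 0.5, induced with 0.5 mM IPTG, then grown 4 h at 37°C. Cells lysed with bacterial extraction reagent; protein purified and eluted on a GST spin column. Kd for [3H]PDBu determined by polyethylene glycol precipitation. Values are mean ± SEM of three experiments.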

Experiment [2] concerns the target T5, Vav2 C1 5X (D9M/K10S/T11P/T24L/Y26K) (Homo sapiens, UniProt P52735, D532M/K533S/T534P/T547L/Y549K).
T5 sequence (P52735 523-572 D532M/K533S/T534P/T547L/Y549K): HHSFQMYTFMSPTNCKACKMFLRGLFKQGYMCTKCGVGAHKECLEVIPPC
The experiment is described as above. The gist of the method:
as §2

A further experiment has as its target Vav1 C1 WT. Conditions: GST-tagged C1 domain; NA, no activity; ref [17]; cited from earlier work.
The target of experiment [3] is T6, Vav3 C1 3X (T9M/R10S/V11P) (Homo sapiens, UniProt Q9UKW4, R523S/T522M/V524P).
T6 sequence (Q9UKW4 513-562 T522M/R523S/V524P): T4 sequence (Q9UKW4 513-562 T537L/Y539K) with T10M, R11S, V12P, L25T, K27Y
Nature of the experiment: [3H]PDBu binding, polyethylene glycol precipitation assay. Put shortly: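 GST-fused C1 domain, cloned into pGEX-5x-1 and expressed in BL21 cells. Cultures grown in LB at 37°C to OD 0.5, induced with 0.5 mM IPTG, then grown 4 h at 37°C. Cells lysed with bacterial extraction reagent; protein purified and eluted on a GST spin column. Kd for [3H]PDBu determined by polyethylene glycol precipitation. Values are mean ± SEM of two replicates.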

The next experiment has as its target Vav1 C1 2X (T24L/Y26K). Conditions: GST-tagged C1 domain; NA, no activity; ref [17]; cited from earlier work.
Experiment [4] addresses T7, Vav3 C1 5X (T9M/R10S/V11P/T24L/Y26K) (Homo sapiens, UniProt Q9UKW4, R523S/T522M/T537L/V524P/Y539K).
T7 sequence (Q9UKW4 513-562 T522M/R523S/V524P/T537L/Y539K): T4 sequence (Q9UKW4 513-562 T537L/Y539K) with T10M, R11S, V12P
In words: [3H]PDBu binding, polyethylene glycol precipitation assay. Put shortly:
as §2

Experiment [5] addresses Vav1 C1 5X (E9M/E10S/T11P/T24L/Y26K). Conditions: ref [17], cited from earlier work.
The test system of experiment [6] is C1 domain of PKCδ with the corresponding residues in the Vav1 C1 domain. As to conditions: five amino acids replaced; ref [17]; cited from earlier work.
In experiment [7] the target is Vav1 C1 3X (E9M/E10S/T11P). As to conditions: ref [17], cited from earlier work.
The mark [8] stands for this setting: GST-tagged C1 domain, mean ± SEM of triplicate experiments.

Substitutions are numbered along the chain they refer to.

With `CCCCCCCCCCCCCC(=O)O[C@@H]1[C@@H](C)[C@@]2(O)[C@@H](C=C(CO)C[C@]3(O)C(=O)C(C)=C[C@@H]23)[C@@H]2C(C)(C)[C@]12OC(C)=O` [PMA, phorbol 12-myristate 13-acetate], the “membrane translocation in response to phorbol ester” value on Vav3 CaWT in LNCaP cells is “neither the wild-type Vav3 nor the Vav3 CaWT translocated”; in experiment [1], “neither the wild-type Vav3 nor the Vav3 CaWT translocated”; on Vav3 5X in LNCaP cells, “became visible after 10 min but became more evident after 2 h”.

In the case of `CCCC(=O)O[C@@H]1[C@@H](C)[C@@]2(O)[C@@H](C=C(CO)C[C@]3(O)C(=O)C(C)=C[C@@H]23)[C@@H]2C(C)(C)[C@]12OC(=O)CCC` [PDBu, Phorbol 12,13-dibutyrate], the “Relative to PKCδ C1b” value on Vav3 C1 2X (T24L/Y26K) is listed as 938 ×; in [2], 3370 ×; in [3], 4380 ×; in [4] it was 23.5×; in experiment [5] it was 5.4×; in [7] it was 38,000 ×. Besides, the equilibrium dissociation constant (Kd) was 188 ± 35 nM at Vav3 C1 2X (T24L/Y26K) (setting [8]); 650.7 ± 2.6 nM in [2] (setting [8]); “no detectable binding” on Vav1 C1 WT; 840 ± 120 nM in experiment [3] (GST-tagged C1 domain, mean ± SEM, only 2 replicates); “did not restore phorbol ester binding” at Vav1 C1 2X (T24L/Y26K); 4.7 ± 0.8 nM in [4] (setting [8]). Moreover, the values for the dissociation constant (Kd) in [5] (GST-tagged C1 domain) and in experiment [7] (GST-tagged C1 domain) were 1.05 ± 0.14 nM and 7330 ± 490 nM, respectively. In addition, the PDBu binding affinity entry in [6] is “abolished detectable PDBu binding affinity”.

In general, Kd refers to the equilibrium constant for the complex coming apart.
